Data on one molecule can be found in ChEMBL document CHEMBL1687801, “Pharmacokinetics-pharmacodynamics of a respiratory syncytial virus fusion inhibitor in the cotton rat model” (Antimicrob Agents Chemother, 2010).

By clearance is commonly meant a measure of how efficiently the substance is removed, as volume per time. The term AUC(0-t) denotes the area under the concentration-time curve up to a stated or last time point. As a reminder, the EC50 is the concentration needed to bring the measured effect to its halfway point. By AUC is commonly meant concentration integrated over time. The Kp is tissue or fluid exposure divided by exposure in the circulation.

The subject of series [1] is Respiratory syncytial virus. Put plainly: Antiviral activity against respiratory syncytial virus long strain infected in cotton rat assessed as log reduction in epithelial lining fluid viral load at 200 mg/kg, sc single dose administered 24 hrs before viral infection by plaque assay. It counts as functional. To be noted: route subcutaneous. An outline of the steps:
(§1)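 Cotton rats (60–100 g, six per dose cohort) received one s.c. dose of an aqueous slow-release nanocrystal suspension. At 24 h they were anesthetized with isoflurane and given 10⁶ PFU RSV Long intranasally in 0.1 ml. On day 4 lungs were lavaged once with 2.5 ml PBS. BALF supernatant was plaque-titrated on Vero cells (7 days, 37°C, methylene blue). Titers were urea-corrected to ELF; log reduction was taken versus untreated infected controls.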

The subject of series [2] is Respiratory syncytial virus. Put plainly: Antiviral activity against respiratory syncytial virus long strain infected in cotton rat assessed as log reduction in epithelial lining fluid viral load at 25 mg/kg, sc single dose administered 24 hrs before viral infection by qRT-PCR assay. It counts as functional. To be noted: route subcutaneous. The gist of the method:
(§2)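 Nanocrystal suspension was given as a single s.c. dose to cotton rats (six per cohort). RSV Long (10⁶ PFU) was inoculated intranasally 24 h later. On day 4, BALF from a single 2.5 ml PBS lavage was lysed with DTT and lysis buffer, and RNA was extracted with an internal control. Monoplex real-time RT-PCR was run in duplicate against an eight-point 10-fold RSV RNA standard. Titers were urea-corrected to ELF; reduction was taken versus untreated controls.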

The nature of series [3]: Drug level in Sprague-Dawley rat lung tissue at 10 mg/kg, iv administered as single bolus dose measured after 3 hrs. Set-up: dose 10 mg/kg, route intravenous. It counts as ADME, organism-based. To be noted: read-out: Drug uptake.
The test system of series [4] is Respiratory syncytial virus. As to the kind of experiment: Antiviral activity against respiratory syncytial virus long strain infected in cotton rat assessed as log reduction in epithelial lining fluid viral load at 200 mg/kg, sc single dose administered 24 hrs before viral infection by qRT-PCR assay. To be noted: route subcutaneous. It counts as functional. The gist of the method: as §2
For orientation: Real-time PCR tracks product formation cycle by cycle.

A short description of series [5]: Drug level in cotton rat bronchoalveolar lavage fluid at 10 mg/kg, iv administered as single bolus dose measured after 3 hrs. It counts as ADME, organism-based, Lung. Details: dose 10 mg/kg, route intravenous; call rule not given here. To be noted: read-out: Drug uptake.
For series [6], the system named is Respiratory syncytial virus. As to the kind of experiment: Antiviral activity against respiratory syncytial virus long strain infected in cotton rat assessed as log reduction in epithelial lining fluid viral load at 12.5 mg/kg, sc single dose administered 24 hrs before viral infection by plaque assay. It counts as functional. To be noted: route subcutaneous. An outline of the steps:
as §1

Series [7] in a line: Drug level in Sprague-Dawley rat bronchoalveolar lavage fluid at 10 mg/kg, iv administered as single bolus dose measured after 3 hrs. To be noted: read-out: Drug uptake. Set-up: dose 10 mg/kg, route intravenous. It counts as ADME, organism-based, Lung.
Series [8] concerns Respiratory syncytial virus. As to the kind of experiment: Antiviral activity against respiratory syncytial virus long strain infected in cotton rat assessed as log reduction in epithelial lining fluid viral load at 25 mg/kg, sc single dose administered 24 hrs before viral infection by plaque assay. As to conditions: route subcutaneous. It counts as functional. The gist of the method: as §1

Series [9] has as its system Respiratory syncytial virus. Put plainly: Antiviral activity against respiratory syncytial virus long strain infected in cotton rat assessed as log reduction in epithelial lining fluid viral load at 100 mg/kg, sc single dose administered 24 hrs before viral infection by plaque assay. To be noted: route subcutaneous. It counts as functional. The gist of the method: as §1

Series [10] concerns Respiratory syncytial virus. As to the kind of experiment: Antiviral activity against respiratory syncytial virus long strain infected in cotton rat assessed as log reduction in epithelial lining fluid viral load at 12.5 mg/kg, sc single dose administered 24 hrs before viral infection by qRT-PCR assay. It counts as functional. To be noted: route subcutaneous. An outline of the steps: as §2

The subject of the next series is Plasma. As to the kind of experiment: Drug level in cotton rat plasma at 12.5 - 200 mg/kg, sc administered as single dose measured after 24 hrs. It counts as ADME, organism-based. Set-up: dose 200 mg/kg, route subcutaneous. As to conditions: in vivo.
The test system of series [11] is Respiratory syncytial virus. Put plainly: Antiviral activity against respiratory syncytial virus long strain infected in cotton rat assessed as log reduction in epithelial lining fluid viral load at 100 mg/kg, sc single dose administered 24 hrs before viral infection by qRT-PCR assay. To be noted: route subcutaneous. It counts as functional. The gist of the method: as §2

Series [12] can be described thus: Clearance in Sprague-Dawley rat plasma at 10 mg/kg, iv administered as single bolus dose. It counts as ADME, organism-based. Set-up: dose 10 mg/kg, route intravenous.
For series [13], the system named is Respiratory syncytial virus. Put plainly: Antiviral activity against respiratory syncytial virus long strain infected in cotton rat assessed as maximum reduction in epithelial lining fluid viral load at 200 ng/ml plasma concentration. Set-up: scale not given: the % may be the effect or the level left. It counts as functional. The gist of the method: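 Plasma was drawn at 24 h after single s.c. nanocrystal doses (12.5–200 mg/kg) to cotton rats, just before intranasal RSV inoculation, and assayed by LC-MS/MS. Individual day-4 plaque-assay ELF titer reductions were plotted against this plasma concentration and fitted to a simple E_max model, E = (E_max × C24h)/(C24h + EC50).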

Series [14] can be described thus: AUC (0 to 24 hrs) in Sprague-Dawley rat plasma at 10 mg/kg, iv administered as single bolus dose. Details: time < 24 hr, dose 10 mg/kg, route intravenous. It counts as ADME, organism-based.
The nature of series [15]: Drug level in cotton rat epithelial lining fluid at 10 mg/kg, iv administered as single bolus dose measured after 3 hrs. It counts as ADME, organism-based. Set-up: dose 10 mg/kg, route intravenous. As to conditions: read-out: Drug uptake.
Series [16] concerns Respiratory syncytial virus. As to the kind of experiment: Antiviral activity against respiratory syncytial virus long strain infected in cotton rat assessed as log reduction in epithelial lining fluid viral load at 50 mg/kg, sc single dose administered 24 hrs before viral infection by qRT-PCR assay. To be noted: route subcutaneous. It counts as functional. An outline of the steps: as §2

Series [17] relates to Respiratory syncytial virus. Put plainly: microbe, parasite or virus in culture. To be noted: human respiratory syncytial virus, long, HeLaM.
Series [18] is described as follows: Drug level in Sprague-Dawley rat plasma at 10 mg/kg, iv administered as single bolus dose measured after 3 hrs. It counts as ADME, organism-based. Details: dose 10 mg/kg, route intravenous. To be noted: read-out: Drug uptake.
A short description of series [19]: AUC (0 to 24 hrs) in Sprague-Dawley rat bronchoalveolar lavage fluid at 10 mg/kg, iv administered as single bolus dose. To be noted: in vivo. It counts as ADME, organism-based, Lung. Set-up: time < 24 hr, dose 10 mg/kg, route intravenous.
Series [20] can be described thus: Volume of distribution at steady state in Sprague-Dawley rat plasma at 10 mg/kg, iv administered as single bolus dose. As to conditions: read-out: Vdss. It counts as ADME, organism-based. Set-up: dose 10 mg/kg, route intravenous.
The subject of series [21] is Respiratory syncytial virus. As to the kind of experiment: Antiviral activity against respiratory syncytial virus long strain infected in cotton rat assessed as log reduction in epithelial lining fluid viral load at 50 mg/kg, sc single dose administered 24 hrs before viral infection by plaque assay. It counts as functional. As to conditions: route subcutaneous. An outline of the steps:
as §1

A further series deals with Lung. Put plainly: AUC (0 to 24 hrs) in Sprague-Dawley rat lung tissue at 10 mg/kg, iv administered as single bolus dose. It counts as ADME, organism-based. Details: time < 24 hr, dose 10 mg/kg, route intravenous. To be noted: in vivo.
Series [22] can be described thus: Ratio of AUC (0 to 24 hrs) in Sprague-Dawley rat lung tissue to plasma. It counts as ADME.

Each structure is given as a SMILES string. ≈ marks a conversion by molar mass, not a printed value.

On to `Cc1ccc(CCCO)c(NCc2ccc3nc(NCCCN4CCOCC4)n(Cc4nc(C)ccc4O)c3c2)c1`, for which the log10PFU/ml in series [1] amounted to 1.2; in series [2], 0.6; in series [4] it was 2.2; in series [6], 0.2; in series [8] it was 0.3; in series [9], 0.8. Also, the log10PFU/ml is 0.5 in series [10], 1.7 in series [11], 1.1 in series [16] and 0.4 in series [21]. Moreover, the concentration at 3 h in [3] stood at 9400 ng/mL; in series [5], 23 ng/mL; in [7], 11 ng/mL; in series [15] it was 392 ng/mL; in [18] it was 63 ng/mL. The Drug uptake entry with Plasma is “Active”. Further, in series [12], the clearance is 143 mL/min/kg. Moreover, the Activity in [13] was determined as 50%. Besides, the AUC(0-t) at 24 h in [14] turned out to be 1100 ng·h/mL. This molecule yielded a half-maximal effective concentration (EC50) in series [17] of 0.07 ng/mL (≈ 0.125 nM). The AUC in series [19] was 170 ng·h/mL; with Lung, 131000 ng·h/mL. The Vd in [20] was 55 L/kg. Further, the concentration ratio (Kp) in [22] was 122.
